# Measured values taken from ChEMBL document CHEMBL1681746, “N-benzylimidazole carboxamides as potent, orally active stearoylCoA desaturase-1 inhibitors” (Bioorg Med Chem Lett, 2011).
# Key:
# Acyl-CoA desaturase 1 [1] = biological target: T1, Acyl-CoA desaturase 1 (Rattus norvegicus, UniProt P07308); experiment: Inhibition of rat liver SCD1 using [3H]-stearoylCoA
# T1 sequence (P07308 whole entry): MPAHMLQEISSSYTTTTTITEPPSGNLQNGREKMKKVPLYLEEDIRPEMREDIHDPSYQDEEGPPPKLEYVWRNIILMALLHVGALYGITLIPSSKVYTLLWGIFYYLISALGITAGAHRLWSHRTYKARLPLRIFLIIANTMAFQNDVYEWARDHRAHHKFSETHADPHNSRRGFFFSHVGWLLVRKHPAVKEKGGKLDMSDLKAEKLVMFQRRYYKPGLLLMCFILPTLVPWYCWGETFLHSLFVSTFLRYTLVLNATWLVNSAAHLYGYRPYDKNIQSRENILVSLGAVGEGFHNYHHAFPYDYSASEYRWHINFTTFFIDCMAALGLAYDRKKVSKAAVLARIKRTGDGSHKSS
# [2] = Volume of distribution at steady state in rat; type: ADME, organism-based; settings: in vivo, read-out: Vdss
# [3] = Clearance in rat; type: ADME, organism-based; settings: in vivo
# [4] = Intrinsic clearance in human liver microsomes assessed per mg of protein; type: ADME, Microsome
# [5] = Half life in po dosed in rat; type: ADME, organism-based; settings: in vivo
# [6] = Oral bioavailability in rat; type: ADME, organism-based; settings: in vivo
# Stearoyl-CoA desaturase = biological target: T2, Stearoyl-CoA desaturase (Homo sapiens, UniProt O00767); experiment: Inhibition of human SCD1
# T2 sequence (O00767 whole entry): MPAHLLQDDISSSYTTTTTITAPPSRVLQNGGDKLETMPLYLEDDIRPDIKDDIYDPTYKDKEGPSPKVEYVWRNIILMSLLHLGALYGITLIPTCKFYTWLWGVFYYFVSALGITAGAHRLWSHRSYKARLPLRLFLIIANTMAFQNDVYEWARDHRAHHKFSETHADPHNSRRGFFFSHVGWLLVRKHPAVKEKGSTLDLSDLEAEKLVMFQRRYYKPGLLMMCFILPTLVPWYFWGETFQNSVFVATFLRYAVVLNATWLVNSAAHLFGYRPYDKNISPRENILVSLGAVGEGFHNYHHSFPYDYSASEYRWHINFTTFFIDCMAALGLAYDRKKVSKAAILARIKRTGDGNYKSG
# Method in brief: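 Orthogonal assay using tritiated stearoylCoA substrate and human liver microsomes as enzyme source; IC₅₀ determined.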
# [7] = biological target: Voltage-gated inwardly rectifying potassium channel KCNH2 (Homo sapiens, UniProt Q12809); experiment: Inhibition of human ERG by patch clamp assay
# Voltage-gated inwardly rectifying potassium channel KCNH2, sequence (Q12809 whole entry): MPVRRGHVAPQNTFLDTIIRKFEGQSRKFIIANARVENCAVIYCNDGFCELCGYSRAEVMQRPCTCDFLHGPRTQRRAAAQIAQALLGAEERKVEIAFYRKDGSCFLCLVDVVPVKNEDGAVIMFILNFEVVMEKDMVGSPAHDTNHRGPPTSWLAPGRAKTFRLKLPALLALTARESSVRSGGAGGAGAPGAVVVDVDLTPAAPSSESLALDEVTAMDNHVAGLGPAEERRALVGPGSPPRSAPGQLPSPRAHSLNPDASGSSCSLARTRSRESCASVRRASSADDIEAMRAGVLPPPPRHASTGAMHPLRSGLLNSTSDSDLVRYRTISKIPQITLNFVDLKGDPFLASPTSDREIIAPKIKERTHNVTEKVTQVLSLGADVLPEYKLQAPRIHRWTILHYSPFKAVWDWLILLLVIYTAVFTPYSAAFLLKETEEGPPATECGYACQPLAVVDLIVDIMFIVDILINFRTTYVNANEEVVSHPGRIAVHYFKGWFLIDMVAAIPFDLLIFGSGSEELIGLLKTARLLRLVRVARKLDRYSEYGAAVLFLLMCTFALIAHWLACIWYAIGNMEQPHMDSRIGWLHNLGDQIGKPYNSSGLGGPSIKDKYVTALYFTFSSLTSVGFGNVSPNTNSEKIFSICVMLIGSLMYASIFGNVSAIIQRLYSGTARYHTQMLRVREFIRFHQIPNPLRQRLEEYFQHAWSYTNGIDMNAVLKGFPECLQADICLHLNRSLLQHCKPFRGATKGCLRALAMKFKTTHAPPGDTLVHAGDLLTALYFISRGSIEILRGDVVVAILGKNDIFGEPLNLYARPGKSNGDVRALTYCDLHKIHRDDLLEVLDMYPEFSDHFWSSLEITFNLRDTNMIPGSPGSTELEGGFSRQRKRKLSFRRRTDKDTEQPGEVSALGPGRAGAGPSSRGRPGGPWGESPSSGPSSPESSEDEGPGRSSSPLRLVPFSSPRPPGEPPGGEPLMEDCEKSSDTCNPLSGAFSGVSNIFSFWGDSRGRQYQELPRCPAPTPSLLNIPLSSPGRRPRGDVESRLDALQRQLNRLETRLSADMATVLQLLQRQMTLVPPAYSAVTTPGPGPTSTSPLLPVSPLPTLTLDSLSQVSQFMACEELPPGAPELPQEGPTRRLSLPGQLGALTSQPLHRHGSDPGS
# Cytochrome P450 3A4 = Cytochrome P450 3A4 (Homo sapiens, UniProt P08684); experiment: Inhibition of CYP3A4; type: ADME
# Cytochrome P450 3A4, sequence (P08684 whole entry): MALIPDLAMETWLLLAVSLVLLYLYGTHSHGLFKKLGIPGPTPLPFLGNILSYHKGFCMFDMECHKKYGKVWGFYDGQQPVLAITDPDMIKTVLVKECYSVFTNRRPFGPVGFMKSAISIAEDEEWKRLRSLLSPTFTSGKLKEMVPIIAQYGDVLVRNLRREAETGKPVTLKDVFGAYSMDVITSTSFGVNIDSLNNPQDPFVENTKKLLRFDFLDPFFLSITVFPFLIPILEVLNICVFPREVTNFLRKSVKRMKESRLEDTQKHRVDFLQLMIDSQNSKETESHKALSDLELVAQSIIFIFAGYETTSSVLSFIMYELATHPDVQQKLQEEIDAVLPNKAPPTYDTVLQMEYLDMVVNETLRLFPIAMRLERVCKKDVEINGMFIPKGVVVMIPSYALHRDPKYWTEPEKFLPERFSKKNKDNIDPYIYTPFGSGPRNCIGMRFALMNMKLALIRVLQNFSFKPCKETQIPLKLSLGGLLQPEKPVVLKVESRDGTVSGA
# [8] = Genotoxicity in Salmonella Typhimurium by Ames test; type: toxicity; settings: salmonella enterica subsp. enterica serovar typhimurium
# Plasma [9] = experiment: Free plasma concentration in Sprague-Dawley rat plasma at 1 mg/kg, po; type: ADME, organism-based; set-up: dose 1 mg/kg, route oral; settings: in vivo
# [10] = Intrinsic clearance in rat liver microsomes assessed per mg of protein; type: ADME, Microsome
# Rattus norvegicus [11] = experiment: Reduction of desaturation index in po dosed low essential fatty acid diet model of Sprague-Dawley rat plasma after 3 hrs; type: functional, organism-based
# Method in brief: (§1)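 Sprague–Dawley rats, n = 8 per dose group, fasted 20 h, then fed low essential fatty acid (LEFA) diet for 24 h. Next day dosed po in 0.5% methylcellulose vehicle. Plasma taken 3 h post dose. Stearic and oleic acid extracted from plasma and quantitated by LC/MS. DI = total oleic:stearic acid ratio; % reduction relative to vehicle group.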
# Cytochrome P450 1A2 = biological target: T3, Cytochrome P450 1A2 (Homo sapiens, UniProt P05177); experiment: Inhibition of CYP1A2; type: ADME
# T3 sequence (P05177 whole entry): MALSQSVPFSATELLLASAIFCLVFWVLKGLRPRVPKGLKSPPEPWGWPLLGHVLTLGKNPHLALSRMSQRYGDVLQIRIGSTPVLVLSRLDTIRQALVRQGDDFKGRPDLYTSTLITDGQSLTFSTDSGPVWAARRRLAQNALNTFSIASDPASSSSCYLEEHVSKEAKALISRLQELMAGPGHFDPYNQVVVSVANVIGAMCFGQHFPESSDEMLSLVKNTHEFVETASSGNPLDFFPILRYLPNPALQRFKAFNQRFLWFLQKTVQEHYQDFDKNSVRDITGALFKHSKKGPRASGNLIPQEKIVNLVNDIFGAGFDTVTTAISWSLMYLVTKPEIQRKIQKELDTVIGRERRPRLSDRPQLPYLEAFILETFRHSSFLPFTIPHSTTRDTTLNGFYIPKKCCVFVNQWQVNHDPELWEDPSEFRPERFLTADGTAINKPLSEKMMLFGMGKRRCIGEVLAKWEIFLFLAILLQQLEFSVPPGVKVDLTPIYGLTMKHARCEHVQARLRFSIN
# Rattus norvegicus [12] = experiment: Reduction of desaturation index in low essential fatty acid diet model of Sprague-Dawley rat plasma at 1 mg/kg, po after 3 hrs; type: functional; set-up: scale not given: the % may be the effect or the level left; method in brief: as §1
# Cytochrome P450 2C19 = Cytochrome P450 2C19 (Homo sapiens, UniProt P33261); experiment: Inhibition of CYP2C19; type: ADME
# Cytochrome P450 2C19, sequence (P33261 whole entry): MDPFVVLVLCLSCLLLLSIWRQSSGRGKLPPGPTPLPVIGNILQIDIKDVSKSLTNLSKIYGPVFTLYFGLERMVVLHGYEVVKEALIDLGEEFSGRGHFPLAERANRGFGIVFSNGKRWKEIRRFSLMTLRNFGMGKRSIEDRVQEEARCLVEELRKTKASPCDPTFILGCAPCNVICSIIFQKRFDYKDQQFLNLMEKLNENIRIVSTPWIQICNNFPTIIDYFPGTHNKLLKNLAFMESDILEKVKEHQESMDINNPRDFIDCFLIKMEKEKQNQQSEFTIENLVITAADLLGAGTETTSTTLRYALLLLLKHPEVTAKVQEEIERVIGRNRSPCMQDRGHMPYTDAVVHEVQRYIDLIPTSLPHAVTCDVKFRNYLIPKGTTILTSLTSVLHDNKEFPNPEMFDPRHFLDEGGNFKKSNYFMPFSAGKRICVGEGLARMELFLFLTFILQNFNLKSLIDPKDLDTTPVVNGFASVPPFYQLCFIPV
# Plasma [13] = experiment: Free plasma concentration in Sprague-Dawley rat plasma at 30 mg/kg, po; type: ADME, organism-based; set-up: dose 30 mg/kg, route oral; settings: in vivo
# Rattus norvegicus [14] = experiment: Reduction of desaturation index in low essential fatty acid diet model of Sprague-Dawley rat plasma at 30 mg/kg, po after 3 hrs; type: functional; set-up: scale not given: the % may be the effect or the level left; method in brief: as §1
# Plasma [15] = experiment: Free plasma concentration in Sprague-Dawley rat plasma at 10 mg/kg, po; type: ADME, organism-based; set-up: dose 10 mg/kg, route oral; settings: in vivo
# Rattus norvegicus [16] = experiment: Toxicity in low essential fatty acid diet model of Sprague-Dawley rat ocular tissue assessed as red eye formation at 1 to 30 mg/kg, po after 27 hrs; type: organism-based; set-up: dose 1-30 mg/kg, route oral; settings: in vivo
# Method in brief: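 LEFA-diet Sprague–Dawley rats (n = 8/group) dosed po in 0.5% methylcellulose with plasma sampled at 3 h. Animals then held for observation. Ocular tissues (red eyes) assessed at 27 h post-dose.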
# Cytochrome P450 2D6 = Cytochrome P450 2D6 (Homo sapiens, UniProt P10635); experiment: Inhibition of CYP2D6; type: ADME
# Cytochrome P450 2D6, sequence (P10635 whole entry): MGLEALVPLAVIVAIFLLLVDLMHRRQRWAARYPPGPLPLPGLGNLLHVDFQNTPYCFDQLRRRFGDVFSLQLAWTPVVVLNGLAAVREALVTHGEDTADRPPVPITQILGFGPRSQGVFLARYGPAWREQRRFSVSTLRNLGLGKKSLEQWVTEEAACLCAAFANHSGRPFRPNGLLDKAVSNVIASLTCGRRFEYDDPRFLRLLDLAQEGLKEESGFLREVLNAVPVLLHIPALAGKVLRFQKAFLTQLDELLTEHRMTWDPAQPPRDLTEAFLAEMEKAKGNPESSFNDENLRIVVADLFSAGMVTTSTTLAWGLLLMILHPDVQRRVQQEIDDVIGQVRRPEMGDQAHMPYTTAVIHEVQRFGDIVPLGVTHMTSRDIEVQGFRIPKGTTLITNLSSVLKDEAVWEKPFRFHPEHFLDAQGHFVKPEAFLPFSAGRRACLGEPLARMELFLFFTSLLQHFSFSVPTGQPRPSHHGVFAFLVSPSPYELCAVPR
# Plasma [17] = experiment: Drug level in Sprague-Dawley rat plasma at 30 mg/kg, po; type: ADME, organism-based; set-up: dose 30 mg/kg, route oral; settings: in vivo
# Method in brief: (§2)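 Sprague–Dawley rats, n = 8 per dose group, fasted 20 h, then LEFA diet 24 h. Next day given po doses of 1, 10 or 30 mg/kg in 0.5% methylcellulose. Total drug concentration measured in plasma sampled 3 h post dose.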
# Cytochrome P450 2C9 = Cytochrome P450 2C9 (Homo sapiens, UniProt P11712); experiment: Inhibition of CYP2C9; type: ADME
# Cytochrome P450 2C9, sequence (P11712 whole entry): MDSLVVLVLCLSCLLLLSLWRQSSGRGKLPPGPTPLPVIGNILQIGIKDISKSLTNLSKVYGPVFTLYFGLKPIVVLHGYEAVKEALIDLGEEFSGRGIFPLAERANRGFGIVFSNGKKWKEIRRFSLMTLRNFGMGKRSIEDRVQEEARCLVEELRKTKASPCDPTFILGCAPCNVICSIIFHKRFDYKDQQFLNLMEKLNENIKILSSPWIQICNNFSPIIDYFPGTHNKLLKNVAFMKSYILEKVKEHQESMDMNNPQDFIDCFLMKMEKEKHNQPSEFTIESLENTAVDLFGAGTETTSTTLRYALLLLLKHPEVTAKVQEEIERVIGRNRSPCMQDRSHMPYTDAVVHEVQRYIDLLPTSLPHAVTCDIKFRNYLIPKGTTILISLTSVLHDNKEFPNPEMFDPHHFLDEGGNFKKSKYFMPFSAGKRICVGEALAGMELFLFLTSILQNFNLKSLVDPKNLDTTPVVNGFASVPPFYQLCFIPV
# Plasma [18] = experiment: Drug level in Sprague-Dawley rat plasma at 1 mg/kg, po; type: ADME, organism-based; set-up: dose 1 mg/kg, route oral; settings: in vivo; method in brief: as §2
# Rattus norvegicus [19] = experiment: Reduction of desaturation index in low essential fatty acid diet model of Sprague-Dawley rat plasma at 10 mg/kg, po after 3 hrs; type: functional; set-up: scale not given: the % may be the effect or the level left; method in brief: as §1
# Plasma [20] = experiment: Drug level in Sprague-Dawley rat plasma at 10 mg/kg, po; type: ADME, organism-based; set-up: dose 10 mg/kg, route oral; settings: in vivo; method in brief: as §2
# [21] = Apparent permeability of the compound by PAMPA; type: ADME
# hERG = hERG (Homo sapiens, UniProt Q12809); experiment: Displacement of [3H]-dofetilide from human ERG at 10 uM; settings: probe [3H]-dofetilide
# hERG, sequence (Q12809 whole entry): as the sequence (Q12809 whole entry) above
# Method in brief: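 Dofetilide binding assay; percent inhibition measured at […] test concentration.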
# CYP2D6 = CYP2D6 (Homo sapiens, UniProt P10635); experiment: Inhibition of CYP2D6 at 3 uM; type: ADME
# CYP2D6, sequence (P10635 whole entry, canonical isoform): as the sequence (P10635 whole entry) above
# Method in brief: (§3)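 Percent inhibition of each CYP isoform (1A2, 2C9, 2D6, 3A4) measured at […] test concentration.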
# CYP2C9 = CYP2C9 (Homo sapiens, UniProt P11712); experiment: Inhibition of CYP2C9 at 3 uM; type: ADME; method in brief: as §3
# CYP2C9, sequence (P11712 whole entry): as the sequence (P11712 whole entry) above
# Acyl-CoA desaturase 1 [22] = biological target: T1, Acyl-CoA desaturase 1; experiment: Inhibition of rat liver SCD1 assessed as formation of deuterated oleoylCoA by HTMS assay
# Method in brief: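 Rat liver microsomes as enzyme source. RapidFire high-throughput mass spectrometry quantitates deuterated oleoylCoA formed from deuterated stearoylCoA substrate.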
# CYP3A4 = CYP3A4 (Homo sapiens, UniProt P08684); experiment: Inhibition of CYP3A4 at 3 uM; type: ADME; method in brief: as §3
# CYP3A4, sequence (P08684 whole entry): as the sequence (P08684 whole entry) above
# CYP1A2 = biological target: T4, CYP1A2 (Homo sapiens, UniProt P05177); experiment: Inhibition of CYP1A2 at 3 uM; type: ADME; method in brief: as §3
# T4 sequence (P05177 whole entry): T3 sequence (P05177 whole entry)
compound,measurement,setting,value
Cn1ncc(NC(=O)c2cn(Cc3cccc(C(F)(F)F)c3)cn2)n1,IC50,Acyl-CoA desaturase 1 [1],25 nM
Cn1ccc(NC(=O)c2ncn(Cc3cccc(C(F)(F)F)c3)n2)n1,IC50,Acyl-CoA desaturase 1 [1],113 nM
Cn1ccc(NC(=O)c2cn(Cc3cccc(C(F)(F)F)c3)cn2)n1,Vd,[2],8.1 L/kg
same,clearance,[3],463 mL/min/kg
same,IC50,Acyl-CoA desaturase 1 [1],11 nM
same,microsomal CLint,[4],< 8 µL/min/mg
Cn1ccc(NC(=O)c2cnn(Cc3ccc(Cl)c(C(F)(F)F)c3)c2)n1,Vd,[2],0.7 L/kg
same,half-life,[5],1.3 h
same,clearance,[3],30 mL/min/kg
same,bioavailability,[6],66%
same,IC50,Acyl-CoA desaturase 1 [1],63 nM
same,microsomal CLint,[4],25.9 µL/min/mg
Cn1ccc(NC(=O)c2ccn(Cc3cccc(C(F)(F)F)c3)n2)n1,IC50,Acyl-CoA desaturase 1 [1],2140 nM
CC(=O)NCCNC(=O)c1cn(Cc2ccc(F)c(C(F)(F)F)c2)cn1,IC50,Acyl-CoA desaturase 1 [1],2750 nM
Cn1ccc(NC(=O)c2cn(Cc3cccc(OC(F)(F)F)c3)cn2)n1,IC50,Stearoyl-CoA desaturase,88 nM
same,IC50,Acyl-CoA desaturase 1 [1],32 nM
Cn1ccc(NC(=O)c2cn(Cc3cccc(Cl)c3)cn2)n1,IC50,Acyl-CoA desaturase 1 [1],57 nM
Cn1ccc(NC(=O)c2cn(Cc3ccc(Cl)c(C(F)(F)F)c3)nn2)n1,Vd,[2],10.2 L/kg
same,clearance,[3],641 mL/min/kg
same,IC50,Acyl-CoA desaturase 1 [1],33 nM
same,microsomal CLint,[4],< 8 µL/min/mg
Cc1c(C(=O)Nc2ccn(C)n2)ncn1Cc1cccc(C(F)(F)F)c1,IC50,[7],28900 nM
same,IC50,Cytochrome P450 3A4,> 30000 nM
same,Vd,[2],4.5 L/kg
same,Activity,[8],Non-toxic
same,Cp(f),Plasma [9],17.6 nM
same,microsomal CLint,[10],< 18 µL/min/mg
same,half-life,[5],2.3 h
same,clearance,[3],43 mL/min/kg
same,Activity,Rattus norvegicus [11],Dose-dependent effect
same,IC50,Cytochrome P450 1A2,> 30000 nM
same,Activity,Rattus norvegicus [12],55%
same,IC50,Cytochrome P450 2C19,> 30000 nM
same,Cp(f),Plasma [13],2035 nM
same,Activity,Rattus norvegicus [14],84%
same,bioavailability,[6],52%
same,Cp(f),Plasma [15],533.5 nM
same,Activity,Rattus norvegicus [16],Toxic
same,IC50,Cytochrome P450 2D6,> 30000 nM
same,Drug uptake,Plasma [17],6491 ng/mL
same,IC50,Cytochrome P450 2C9,> 30000 nM
same,Drug uptake,Plasma [18],56.8 ng/mL
same,Activity,Rattus norvegicus [19],85%
same,Drug uptake,Plasma [20],1703 ng/mL
same,IC50,Acyl-CoA desaturase 1 [1],11.8 nM
same,microsomal CLint,[4],< 8 µL/min/mg
Cn1ccc(NC(=O)c2cn(CCc3ccccc3Cl)cn2)n1,IC50,Acyl-CoA desaturase 1 [1],126 nM
Cn1ccc(NC(=O)c2cn(Cc3ccc(Cl)c(C(F)(F)F)c3)cn2)n1,IC50,Acyl-CoA desaturase 1 [1],16 nM
Cn1ccc(NC(=O)c2cn(CC3(CC4CC4)CCC3)cn2)n1,IC50,Acyl-CoA desaturase 1 [1],101 nM
Cn1cnc(NC(=O)c2cn(Cc3ccc(Cl)c(C(F)(F)F)c3)cn2)n1,IC50,Acyl-CoA desaturase 1 [1],63 nM
Cc1c(C(=O)N=C(N)N)ncn1Cc1ccc(Cl)cc1,Papp,[21],2.6 ×10⁻⁶ cm/s
same,inhibition at 10 µM,hERG,64%
same,inhibition at 3 µM,CYP2D6,< 1%
same,microsomal CLint,[10],74.1 µL/min/mg
same,IC50,Stearoyl-CoA desaturase,217 nM
same,inhibition at 3 µM,CYP2C9,< 1%
same,IC50,Acyl-CoA desaturase 1 [22],68 nM
same,inhibition at 3 µM,CYP3A4,< 1%
same,inhibition at 3 µM,CYP1A2,< 1%
same,IC50,Acyl-CoA desaturase 1 [1],94 nM
same,microsomal CLint,[4],15.5 µL/min/mg
